Here are results for ten compounds from ChEMBL document CHEMBL2434944, “Novel acetamidothiazole derivatives: synthesis and in vitro anticancer evaluation” (Eur J Med Chem, 2013).

In test [1] the test system is ACHN. The experiment in a line: Growth inhibition of human ACHN cells assessed as cell growth at 10^-5 M after 48 hrs by sulforhodamine B assay relative to control. Format: functional. The conditions noted are these: read-out: Activity. Put shortly:
(§1)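 NCI-60 single-dose screen at 10^-5 M. Cells grown in RPMI 1640 with 5% FBS and 2 mM L-glutamine, plated at 5,000–40,000 cells/well according to doubling time, and preincubated 24 h at 37°C, 5% CO2. Compound dissolved in DMSO and added. Exposure 48 h. Adherent cells fixed with cold TCA (10% final), suspension cells with 16% final TCA. Read-out is 0.4% SRB staining, dye solubilised in 10 mM Tris, absorbance at 515 nm. Percent growth is calculated against the time-zero plate and untreated control.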
For orientation: In SRB staining, fixed cells bind dye roughly in proportion to their protein.

Test [2] has as its system A498. Put plainly: Growth inhibition of human A498 cells assessed as cell growth at 10^-5 M after 48 hrs by sulforhodamine B assay relative to control. Format: functional. The conditions noted are these: A498, 48 h, read-out: Activity. Put shortly: as §1
For test [3], the system named is SK-OV-3. Put plainly: Growth inhibition of human SKOV3 cells assessed as cell growth at 10^-5 M after 48 hrs by sulforhodamine B assay relative to control. Format: functional. The conditions noted are these: SK-OV-3, 48 h, read-out: Activity. Put shortly: as §1
The nature of test [4]: Growth inhibition of human NCI-ADR-RES cells assessed as cell growth at 10^-5 M after 48 hrs by sulforhodamine B assay relative to control. The conditions noted are these: read-out: Activity. Format: functional. Put shortly: as §1
Test [5] relates to OVCAR-8. Put plainly: Growth inhibition of human OVCAR8 cells assessed as cell growth at 10^-5 M after 48 hrs by sulforhodamine B assay relative to control. Format: functional. The conditions noted are these: OVCAR-8, 48 h, read-out: Activity. Put shortly: as §1
For test [6], the system named is OVCAR-5. The experiment in a line: Growth inhibition of human OVCAR5 cells assessed as cell growth at 10^-5 M after 48 hrs by sulforhodamine B assay relative to control. In kind it is functional. The conditions noted are these: OVCAR-5, 48 h, read-out: Activity. Summed up:
as §1

Test [7] has as its system SK-MEL-2. The experiment in a line: Growth inhibition of human SK-MEL-2 cells assessed as cell growth at 10^-5 M after 48 hrs by sulforhodamine B assay relative to control. In kind it is functional. The conditions noted are these: SK-MEL-2, 48 h, read-out: Activity. Summed up: as §1
The subject of test [8] is Malme-3M. Put plainly: Growth inhibition of human MALME-3M cells assessed as cell growth at 10^-5 M after 48 hrs by sulforhodamine B assay relative to control. In kind it is functional. The conditions noted are these: read-out: Activity. Put shortly:
as §1

The subject of test [9] is SNB-75. The experiment in a line: Growth inhibition of human SNB75 cells assessed as cell growth at 10^-5 M after 48 hrs by sulforhodamine B assay relative to control. In kind it is functional. The conditions noted are these: SNB-75, 48 h, read-out: Activity. Summed up:
as §1

Test [10] concerns SF-539. Put plainly: Growth inhibition of human SF539 cells assessed as cell growth at 10^-5 M after 48 hrs by sulforhodamine B assay relative to control. The conditions noted are these: SF-539, 48 h, read-out: Activity. In kind it is functional. Summed up:
as §1

The nature of test [11]: Growth inhibition of human HCC2998 cells assessed as cell growth at 10^-5 M after 48 hrs by sulforhodamine B assay relative to control. In kind it is functional. The conditions noted are these: HCC 2998, 48 h, read-out: Activity. Summed up: as §1
For test [12], the system named is HOP-62. Put plainly: Growth inhibition of human HOP62 cells assessed as cell growth at 10^-5 M after 48 hrs by sulforhodamine B assay relative to control. In kind it is functional. The conditions noted are these: HOP-62, 48 h, read-out: Activity. Put shortly: as §1
Test [13] addresses T1, Vitamin D3 receptor (Homo sapiens, UniProt P11473).
T1 sequence (P11473 whole entry): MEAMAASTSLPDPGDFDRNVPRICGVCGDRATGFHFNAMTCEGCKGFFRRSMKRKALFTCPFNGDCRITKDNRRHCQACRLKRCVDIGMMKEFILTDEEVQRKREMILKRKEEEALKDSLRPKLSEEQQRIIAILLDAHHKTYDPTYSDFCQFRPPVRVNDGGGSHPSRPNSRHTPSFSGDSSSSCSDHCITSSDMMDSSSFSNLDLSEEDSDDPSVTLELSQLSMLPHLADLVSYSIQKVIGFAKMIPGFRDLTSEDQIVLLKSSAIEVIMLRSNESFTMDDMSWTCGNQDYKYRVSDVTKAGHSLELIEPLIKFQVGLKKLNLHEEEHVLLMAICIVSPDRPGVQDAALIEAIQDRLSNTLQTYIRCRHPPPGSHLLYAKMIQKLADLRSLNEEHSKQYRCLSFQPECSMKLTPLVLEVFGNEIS
Put plainly: Inhibition of human vitamin D3 receptor.

For test [14], the system named is HL-60(TB). The experiment in a line: Growth inhibition of human HL-60(TB) cells assessed as cell growth at 10^-5 M after 48 hrs by sulforhodamine B assay relative to control. Format: functional. The conditions noted are these: HL-60, 48 h, read-out: Activity. Summed up: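 NCI-60 one-dose screen at 10^-5 M. Cells were grown in RPMI 1640 with 5% FBS and 2 mM L-glutamine and plated at 5,000–40,000 cells/well. They were preincubated 24 h at 37°C under 5% CO2, then exposed for 48 h. Suspension cells were fixed with 80% TCA (16% final) and stained with 0.4% SRB, read at 515 nm. Percent growth is versus untreated control, corrected for time-zero.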

The subject of test [15] is BT-549. The experiment in a line: Growth inhibition of human BT549 cells assessed as cell growth at 10^-5 M after 48 hrs by sulforhodamine B assay relative to control. Format: functional. The conditions noted are these: BT-549, 48 h, read-out: Activity. Put shortly: as §1
The subject of test [16] is SF-295. Put plainly: Growth inhibition of human SF295 cells assessed as cell growth at 10^-5 M after 48 hrs by sulforhodamine B assay relative to control. The conditions noted are these: SF-295, 48 h, read-out: Activity. In kind it is functional. Put shortly:
as §1

What is called Ki is the dissociation constant of the complex between target and ligand, obtained from inhibition or displacement. A higher Ki goes with weaker binding. Consider `Cc1ccc(-c2csc(=N)n2CC(=O)N2CCN(c3ccccc3)CC2)cc1`, for which the growth at 10 µM came out at 81.2% in test [1]; 92.6% in test [2]; 89.2% in [3]; 92.6% in test [4]; 92.9% in test [5]; 110% in [6]. Also, the growth at 10 µM worked out at 117% in test [7]; 118% in test [8]; 95.8% in test [9]; 100% in test [10]; 104% in [11]; 111% in test [12]. In addition, the growth at 10 µM in test [14] was 127%; in test [15], 92.6%. In addition, in test [13], the Ki was found to be 1.03 µM.
Take `N=c1scc(-c2ccc(Cl)cc2)n1CC(=O)N1CCN(c2ccccc2)CC1`: the growth at 10 µM was determined as 96.1% in test [1]; 84.9% in [2]; 109% in test [3]; 98% in test [4]; 97.8% in test [5]; 93.8% in test [6]. Moreover, the growth at 10 µM in test [7] came out at 79%; in test [8], 107%; in test [9], 78.4%; in test [10], 100%; in [16], 89.7%; in test [11], 95.6%. For the same compound, the growth at 10 µM in test [12] came out at 109%; in test [14], 89.8%; in test [15], 102%. The Ki in test [13] amounted to 3.07 µM.
`N=c1scc(-c2ccccc2)n1CC(=O)N1CCN(c2ccccc2)CC1`: the growth at 10 µM in [1] was determined as 83.4%; in test [2], 87.2%; in test [3], 94.5%; in test [4] it was 86.5%; in [5] it was 94.7%; in [6] it was 94.1%. The growth at 10 µM in test [7] was found to be 104%; in test [8], 94.2%; in test [9], 74.6%; in [10], 97.2%; in test [16] it was 72.4%; in test [11], 100%. Further, the figures for the growth at 10 µM in test [12], in test [14] and in [15] were 96.6%, 99% and 95.5%, respectively. This compound also showed a Ki in test [13] of 1.6 µM.
Consider `CC(=O)N1CCN(C(=O)Cn2c(-c3ccc(C)cc3)csc2=N)CC1`, for which the growth at 10 µM in test [1] was 92.8%; in test [2] it was 80.6%; in test [3], 103%; in [4] it was 93%; in [5] it was 98.4%; in test [6], 122%. Also, the growth at 10 µM came to 113% in test [7]; 121% in [8]; 82.3% in test [9]; 99.9% in test [10]; 101% in test [11]; 101% in [12]. Moreover, the results for the growth at 10 µM in [14] and in [15] were 108% and 104%, respectively. In [13], this compound displayed a Ki of 2.84 µM.
As for `CC(=O)N1CCN(C(=O)Cn2c(-c3ccc(Cl)cc3)csc2=N)CC1`, the growth at 10 µM in [1] was found to be 90.7%; in [2], 67.7%; in test [3] it was 92.4%; in test [4], 95.5%; in test [5] it was 91.2%; in test [6] it was 101%. Further, the growth at 10 µM in test [7] amounted to 95.7%; in test [8], 133%; in test [9], 74.4%; in test [10] it was 90.2%; in test [11], 98.9%; in test [12] it was 93.4%. Also, the growth at 10 µM in [14] was 98%; in [15], 89.9%. In [13], the affinity, expressed as Ki, was 2.28 µM.
In the case of `Cc1ccc(-c2csc(=N)n2CC(=O)N2CCN(C)CC2)cc1`, the growth at 10 µM in test [1] was found to be 81.2%; in test [2], 80.2%; in test [3], 111%; in [4] it was 93.1%; in [5], 99.5%; in [6], 116%. In addition, the growth at 10 µM in test [7] came out at 108%; in [8] it was 128%; in test [9] it was 73.5%; in test [10] it was 101%; in [16], 83.4%; in [11] it was 103%. In addition, the growth at 10 µM in test [12] was 99.5%; in test [14] it was 109%; in [15], 115%. The Ki in [13] turned out to be 17.1 µM.
On to `CC(=O)N1CCN(C(=O)Cn2c(-c3ccccc3)csc2=N)CC1`, for which the growth at 10 µM was 89.5% in test [1]; 100% in test [2]; 89.4% in test [3]; 105% in [4]; 96.7% in [5]; 105% in test [6]. Further, the growth at 10 µM in test [7] was determined as 108%; in test [8] it was 141%; in [9] it was 67.7%; in [10] it was 91.6%; in test [11], 107%; in [12], 85.3%. Also, the results for the growth at 10 µM in [14] and in [15] were 111% and 98%, respectively. The same compound showed a Ki in [13] of 4.66 µM.
Take `CN1CCN(C(=O)Cn2c(-c3ccc(Cl)cc3)csc2=N)CC1`: the growth at 10 µM was determined as 98.6% in [1]; 80% in test [2]; 92.5% in test [3]; 98% in [4]; 96.8% in test [5]; 96.4% in test [6]. Also, the growth at 10 µM in test [7] is 102%; in [8] it was 99.6%; in [9] it was 79.5%; in [10], 100%; in [11] it was 97.5%; in test [12], 101%. For the same compound, the growth at 10 µM in test [14] turned out to be 102%; in test [15] it was 104%. In test [13], this compound had an inhibition constant (Ki) of 3.66 µM.
As for `N=c1scc(-c2ccccc2)n1CC(=O)N1CCOCC1`, the growth at 10 µM in [1] amounted to 88%; in test [2], 117%; in [3], 92.3%; in test [4], 105%; in [5], 94.8%; in test [6], 96.3%. The growth at 10 µM in [7] was determined as 106%; in test [8], 102%; in test [9], 59.4%; in [10] it was 98.8%; in [11], 104%; in test [12] it was 90%. Further, the growth at 10 µM in test [14] stood at 118%; in test [15] it was 103%. The inhibition constant (Ki) in test [13] amounted to 24.4 µM.
Take `N=c1scc(-c2ccc(Cl)cc2)n1CC(=O)N1CCOCC1`: the growth at 10 µM was 99.4% in test [1]; 75.5% in test [2]; 90% in [3]; 98.3% in [4]; 101% in test [5]; 113% in test [6]. Moreover, the growth at 10 µM in test [7] was determined as 107%; in test [8] it was 105%; in [9], 75.3%; in test [10], 95.8%; in [11], 99.9%; in test [12], 98.5%. Further, the values for the growth at 10 µM in test [14] and in test [15] were 96.6% and 95.5%, respectively. Moreover, the Ki in test [13] was determined as 4.13 µM.
